According to ChEMBL document CHEMBL1150416, “Design, synthesis and spectroscopic studies of resveratrol aliphatic acid ligands of human serum albumin” (Bioorg Med Chem, 2008):

Columns and labels:
[1] = Aqueous solubility assessed per 100 g in pure water; conditions: pH 7
[2] = Solubility in over saturated phosphate buffer assessed per 100 g at pH 7 after 2 mins; format: physicochemical; conditions: pH 7, 2 min
Procedure, shortened: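 Over-saturated solution made by tapping a suspension in 50 mM phosphate buffer (pH 7) for 2 min at 295 K. Content was read by UV–vis at 304 nm and converted using an extinction coefficient of 33,913 M-1 cm-1.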

Albumin [3] = biological target: T1, Albumin (Homo sapiens, UniProt P02768); assay: Binding affinity to human serum albumin assessed as increase in drug-induced fluorescence at 4 uM by fluorescence enhancing measurement; format: ADME; conditions: isolated protein
T1 sequence (P02768 whole entry): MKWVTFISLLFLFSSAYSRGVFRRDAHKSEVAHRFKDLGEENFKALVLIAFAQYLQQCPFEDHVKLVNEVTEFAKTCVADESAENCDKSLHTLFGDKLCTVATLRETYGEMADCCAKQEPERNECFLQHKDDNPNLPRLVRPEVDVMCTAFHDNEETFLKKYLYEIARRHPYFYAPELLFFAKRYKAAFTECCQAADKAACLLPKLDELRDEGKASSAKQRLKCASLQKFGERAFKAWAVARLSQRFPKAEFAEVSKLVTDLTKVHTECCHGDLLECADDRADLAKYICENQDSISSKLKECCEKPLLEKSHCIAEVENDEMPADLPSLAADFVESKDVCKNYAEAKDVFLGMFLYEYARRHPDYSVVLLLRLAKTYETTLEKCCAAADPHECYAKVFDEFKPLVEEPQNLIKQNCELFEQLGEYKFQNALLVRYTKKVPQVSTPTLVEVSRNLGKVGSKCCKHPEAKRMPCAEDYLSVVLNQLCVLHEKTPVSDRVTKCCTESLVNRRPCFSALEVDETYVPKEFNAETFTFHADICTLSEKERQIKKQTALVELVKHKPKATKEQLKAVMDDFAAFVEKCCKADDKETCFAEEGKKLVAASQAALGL
Procedure, shortened: (§1)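 HSA binding was read as the resveratrol-moiety fluorescence at 388 nm. The compound was fixed at 4 µM in 50 mM phosphate buffer, pH 7, with HSA either fixed at 4 µM or increased from 2 to 16 µM, at 298 K. Solutions were read 2 min after mixing against buffer/HSA blanks. Ka came from a non-linear fit of fluorescence versus [HSA].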

Albumin [4] = biological target: T1, Albumin; assay: Binding affinity to human serum albumin by fluorescence quenching measurement; format: ADME; conditions: isolated protein
Procedure, shortened: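 HSA intrinsic (Trp) fluorescence quenching at 298 K in 50 mM phosphate buffer, pH 7. HSA was held at a fixed level while compound amounts were increased. Excitation 280 nm, emission recorded 290–360 nm, intensity taken at 350 nm; samples read 2 min after mixing, with buffer blanks. Ka was obtained by fitting the modified Stern–Volmer equation.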

[5] = Solubility in phosphate buffer assessed per 100 g at pH 7; format: physicochemical
Procedure, shortened: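 Excess solid stirred 1 h with pure water or 50 mM phosphate buffer (pH 7; 20 mM NaH2PO4 + 30 mM Na2HPO4) in a sealed dual-wall flask held at 295 K by circulating water. The solid was removed by two 2-min centrifugations. Dissolved content was read by UV–vis at 304 nm and converted using an extinction coefficient of 33,913 M-1 cm-1.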

Albumin [6] = biological target: T1, Albumin; assay: Binding affinity to human serum albumin assessed as decrease in UV absorbance by UV-vis measurement; format: ADME; parameters: scale not given: the % may be the effect or the level left; conditions: isolated protein
Procedure, shortened: (§2)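 The compound was held at 4 µM in 50 mM phosphate buffer, pH 7 (20 mM NaH2PO4 and 30 mM Na2HPO4), and HSA was added at increasing concentrations. UV–vis absorbance of the compound was read at 318 nm, 2 min after thorough mixing. Buffers without HSA and with matching HSA levels served as blanks. Each compound solution was used only once.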

Albumin [7] = biological target: T1, Albumin; assay: Binding affinity to human serum albumin at 4 uM by fluorescence enhancing measurement; format: ADME; conditions: isolated protein
Procedure, shortened: as §1

Albumin [8] = biological target: T1, Albumin; assay: Binding affinity to human serum albumin at 4 uM by UV-vis measurement; format: ADME
Procedure, shortened: as §2

Compound | solubility [1] | solubility [2] | Activity (Albumin [3]) | Ka (Albumin [4]) | solubility [5] | Activity (Albumin [6]) | Ka (Albumin [7]) | Kd (Albumin [8]) | Ka (Albumin [8]; human, isolated protein, 4 µM)
O=C(O)COc1ccc(/C=C/c2cc(O)cc(O)c2)cc1 | 80.91 mg | 867.8 mg | 50% | 2.95 ×10⁵ /M | 313.8 mg | – | – | – | –
COC(=O)CCCCCOc1ccc(/C=C/c2cc(O)cc(O)c2)cc1 | 0.032 mg | – | – | 3.05 ×10⁵ /M | 0.085 mg | – | – | – | –
CCOC(=O)COc1ccc(/C=C/c2cc(O)cc(O)c2)cc1 | 1.93 mg | – | – | 1.14 ×10⁵ /M | 1.4 mg | – | – | – | –
O=C(O)CCCCCOc1ccc(/C=C/c2cc(O)cc(O)c2)cc1 [RESVERATROL HEXANOIC ACID] | 4.52 mg | – | – | 67 ×10⁵ /M | 10.54 mg | 20% | 31.2 ×10⁵ /M | 382 nM | 26.2 ×10⁵ /M
Oc1ccc(/C=C/c2cc(O)cc(O)c2)cc1 [RESVERATROL] | 3.24 mg | – | – | 1.64 ×10⁵ /M | 3.24 mg | – | – | – | –
